One compound from ChEMBL document CHEMBL4052826, “Design and Synthesis of Novel Reactive Oxygen Species Inducers for the Treatment of Pancreatic Ductal Adenocarcinoma” (J Med Chem, 2018) can be followed below.

Activity calls are given as the source filed them. The calls are words filed in the database; no cut-off is given here.

For data set [1], the system named is Mus musculus. The experiment in a line: Toxicity in NOD/SCID mouse xenografted with human MIAPaCa2 cells assessed as weakness at 5 mg/kg, ip administered 5 times a week until day 44. It is filed as organism-based. The settings on record: in vivo. The method, boiled down:
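Subcutaneous flank MIA PaCa-2 xenografts (2.0×10^6 cells) in 6-week NOD/SCID mice, randomized at 65 mm3 (n=5/group: vehicle or drug). Dosed ip in 5% DMSO/60% propylene glycol/35% saline, five days on/two off, to day 44. Body weight tracked and mice watched for weakness, weight loss or lethargy; mean ± SEM.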

Data set [2] has as its system MIA PaCa-2. Description: Induction of unfolded protein response in human MIAPaCa2 cells assessed as upregulation of CHOP expression at 2 uM by Western blot analysis. Format: functional, cell-based. The conditions noted are these: TDE = time-dependent effect. In outline: (§1)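 Immunoblotting. Cells (4×10^5) in 60 mm dishes were treated, lysed 30 min at 4°C and quantified by BCA. 40 μg protein was run on SDS-PAGE and transferred to PVDF. Primary antibodies (1:1000) incubated overnight at 4°C, then Dylight 800 secondary, with fluorescent scanning. Bands were normalized to GAPDH or actin loading controls. Mean ± SD, three independent experiments, Student's t-test.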

The subject of a further data set is PANC-1. The experiment in a line: Induction of reactive oxygen species generation in human PANC1 cells assessed as upregulation of HO-1 expression at 2 uM after 4 to 24 hrs by Western blot analysis. Format: functional, cell-based. The method, boiled down:
as §1

The test system of data set [3] is MIA PaCa-2. Description: Induction of reactive oxygen species generation in human MIAPaCa2 cells assessed as upregulation of NQO1 expression at 2 uM after 4 to 24 hrs by Western blot analysis. It is filed as functional, cell-based. The method, boiled down:
as §1

The subject of data set [4] is MIA PaCa-2. The experiment in a line: Downregulation of Sp3 gene expression in human MIAPaCa2 cells at IC50 to 5 times IC50 after 4 hrs by Bru-seq analysis. Format: functional, cell-based.
The test system of data set [5] is MIA PaCa-2. Description: Cytotoxicity against human MIAPaCa2 cells assessed as decrease in cell proliferation after 72 hrs in presence of NAC by MTT assay. It is filed as functional, cell-based. The method, boiled down:
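MIA PaCa-2 cells were treated for 72 h with compound in the presence of 5 mM NAC. Viability was read by MTT (final 300 μg/mL, 3 h, A570). Mean ± SD of three independent experiments.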

For data set [6], the system named is MIA PaCa-2. The experiment in a line: Inhibition of mtDNA transcription from LSP promoter in human MIAPaCa2 cells at 5 times IC50 after 4 hrs by Bru-seq analysis. Format: functional, cell-based. In outline: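 Nascent RNA sequencing (Bru-seq): 4×10^6 MIA PaCa-2 cells seeded in 10 cm dishes, treated next day for 4 h with drug or DMSO. Bromouridine (2 mM final) added for the last 30 min. Total RNA taken in TRIZOL; labeled RNA immunocaptured, converted to cDNA libraries and deep sequenced. Signal compared with DMSO-treated cells.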

For data set [7], the system named is Mus musculus. The experiment in a line: Toxicity in NOD/SCID mouse xenografted with human MIAPaCa2 cells assessed as microscopic changes in kidney at 5 mg/kg, ip administered 5 times a week until day 44 by hematoxylin and eosin staining-based inverted microscopic method. It is filed as organism-based. The conditions noted are these: in vivo. The method, boiled down: (§2)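 Necropsy after the 44-day ip course in MIA PaCa-2 xenograft-bearing NOD/SCID mice: heart, kidney, liver, lung, spleen and pancreas fixed in 10% neutral buffered formalin, paraffin-embedded, sectioned and stained with hematoxylin and eosin. Sections examined by inverted microscope at 20X, compared with vehicle-treated animals.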

Data set [8] deals with MIA PaCa-2. The experiment in a line: Antitumor activity against human MIAPaCa2 cells xenografted in NOD/SCID mouse assessed as delay of tumor growth at 5 mg/kg, ip administered 5 times a week until day 44 followed by dose escalation up to 20 mg/kg until day 67. Format: functional, organism-based. The method, boiled down: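 Subcutaneous MIA PaCa-2 flank xenografts in NOD/SCID mice, randomized at 65 mm3. Dosing was 5 mg/kg ip in 5% DMSO/60% propylene glycol/35% saline, five days on and two off, to day 44. Two mice per group then continued with the dose gradually raised to 20 mg/kg until day 67. Tumor volume was taken by caliper and body weight monitored.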

A short description of data set [9]: Selectivity index, ratio of IC50 for HPDEC to IC50 for human MIAPaCa2 cells. The method, boiled down:
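The measurement is MTT cytotoxicity (72 h) in HPV16-E6E7-immortalized HPDE cells and in MIA PaCa-2 cells, both grown in RPMI1640 with 10% FBS. Cells were seeded at 3000–8000/well and attached overnight, then treated with serial dilutions (30 nM–10 μM for most lines). MTT (300 μg/mL final) was added for 3 h at 37°C, formazan was dissolved in DMSO and A570 was read. IC50s are mean ± SD of three experiments; the index is their ratio.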

For data set [10], the system named is Mus musculus. Description: Induction of reactive oxygen species generation in tumor of NOD/SCID mouse xenografted with MIAPaCa2 cells assessed as upregulation of NQO1 expression at 5 mg/kg, ip administered 5 times a week until day 44 by Western blot method. Format: functional, organism-based.
The subject of data set [11] is MIA PaCa-2. The experiment in a line: Induction of reactive oxygen species generation in human MIAPaCa2 cells assessed as upregulation of HO-1 expression at 2 uM after 4 to 24 hrs by Western blot analysis. It is filed as functional, cell-based. The method, boiled down: as §1
In data set [12] the test system is MIA PaCa-2. The experiment in a line: Cytotoxicity against gemcitabine-resistant human MIAPaCa2 cells assessed as decrease in cell proliferation after 72 hrs by MTT assay. It is filed as functional, cell-based. The method, boiled down:
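MTT assay. Cells (3000–8000/well) attached overnight in RPMI1640 with 10% FBS; the GR line was kept with 200 nM gemcitabine. Serial dilutions (30 nM–10 μM for most lines) were applied for 72 h. MTT was added at a final 300 μg/mL for 3 h at 37°C, formazan was dissolved in DMSO and A570 read. Inhibition = (1 − OD treated/OD control) × 100. IC50 given as mean ± SD, three independent experiments.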

The test system of data set [13] is Mus musculus. Description: Toxicity in NOD/SCID mouse xenografted with human MIAPaCa2 cells assessed as microscopic changes in spleen at 5 mg/kg, ip administered 5 times a week until day 44 by hematoxylin and eosin staining-based inverted microscopic method. Format: organism-based. The settings on record: in vivo. The method, boiled down:
as §2

A short description of data set [14]: Induction of compound aggregation.
Data set [15] has as its system Mus musculus. The experiment in a line: Toxicity in NOD/SCID mouse xenografted with human MIAPaCa2 cells assessed as body weight loss at 5 mg/kg, ip administered 5 times a week co-administered with gemcitabine at 15 mg/kg administered once a week for 48 days. It is filed as organism-based. The conditions noted are these: in vivo, 1152 h. In outline:
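MIA PaCa-2 xenografted NOD/SCID mice randomized at 75 mm3 into vehicle (n=4), single-agent (n=3 each) and combination (n=3) arms. Drug given at 5 mg/kg five times a week, gemcitabine at 15 mg/kg once a week, over a 48-day period. Body weight followed; mean ± SEM.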

For data set [16], the system named is MIA PaCa-2. Description: Antitumor activity against human MIAPaCa2 cells xenografted in NOD/SCID mouse assessed as tumor volume at 5 mg/kg, ip administered 5 times a week for 48 days (reference value: 1503 +/- 189 mm'3). Format: functional. In outline:
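MIA PaCa-2 subcutaneous xenografts in NOD/SCID mice, randomized at 75 mm3. Test agent was given at 5 mg/kg five times a week. Gemcitabine was given at 15 mg/kg either once weekly for 48 days or twice weekly for 15 days. Groups were n=3–4. Tumor volume was measured by caliper, given as mean ± SEM, and compared by unpaired t test.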

The test system of the next data set is BXPC-3. Description: Induction of reactive oxygen species generation in human BxPC3 cells assessed as upregulation of NQO1 expression at 2 uM after 4 to 24 hrs by Western blot analysis. It is filed as functional, cell-based. In outline:
as §1

Take `O=C1C(Nc2ccc(-c3ccccc3)cc2)=CC(=O)c2ncncc21`: the Activity result was “Non-Toxic” in the data set on Mus musculus [1]; “Tde” in the data set on MIA PaCa-2 [2]; “Non-Toxic” in the data set with Mus musculus [7]; “Dose-dependent effect” with MIA PaCa-2 [12]; “Non-Toxic” in the data set with Mus musculus [13]; “Non-Toxic” in the data set with Mus musculus [15]. Further, in the data set with MIA PaCa-2 [16], the Activity is on record as 248 mm3. Further, the result in the data set on PANC-1, with MIA PaCa-2 [3], in the data set on MIA PaCa-2 [4], with MIA PaCa-2 [5] and with BXPC-3 was inactive. Moreover, the inhibition entry in the data set on MIA PaCa-2 [6] is “Active”. The result (with MIA PaCa-2 [8]; in the data set with Mus musculus [10]; with MIA PaCa-2 [11]; in [14]) was Active. Also, the “Ratio IC50” value in data set [9] came out at 3. The IC50 in the data set on MIA PaCa-2 [12] (MIA PaCa-2, 72 h) came out at 1000 nM.
